In ChEMBL document CHEMBL4376826 (J Med Chem, 2020):
In brackets after ≈: the same amount, converted by molar mass.

How the values were obtained:
[1] = Protein binding in human plasma assessed as bound fraction; assay type: ADME, cell-free; settings: read-out: PPB (converted)
Outline: (§1)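 Binding measured in 100% plasma; reported as fraction bound.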

[2] = Half life in mouse hepatocytes; assay type: ADME, cell-based, Hepatocyte
Outline: (§2)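 Metabolic stability of the dihydrodiols measured in vitro with mouse and human liver S9 fractions and with mouse and human hepatocytes; half-life from substrate depletion.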

[3] = Inhibition of adenosine transporter (unknown origin); assay type: ADME, Homo sapiens
[4] = Retention time in beta-naphthoflavone/phenobarbital-induced rat liver S9 fraction at 100 ug/ml in presence of NADPH by LC-MS/MS analysis; assay type: ADME, subcellular
[5] = Retention time in beta-naphthoflavone/phenobarbital-induced rat liver S9 fraction at 100 ug/ml in presence of NADPH measured after 4 hrs by UV-Vis spectroscopy; assay type: ADME, subcellular; settings: s9, 4 h
[6] = target: UGT1A3 (Homo sapiens, UniProt P35503); test: Inhibition of human UGT1A3 assessed as residual enzyme activity at 10 uM relative to control; assay type: ADME; settings: read-out: Activity
[7] = Lipophilicity, logD of the compound at pH 7.4; assay type: physicochemical; settings: buffer
[8] = Half life in mouse liver S9 fraction; assay type: ADME, subcellular; outline: as §2
[9] = target: UGT1A9 (Homo sapiens, UniProt O60656); test: Inhibition of human UGT1A9 assessed as residual enzyme activity at 10 uM relative to control; assay type: ADME; settings: read-out: Activity
[10] = Intrinsic clearance in mouse liver S9 fraction; assay type: ADME, subcellular; settings: read-out: CLH
[11] = target: Broad substrate specificity ATP-binding cassette transporter ABCG2 (Homo sapiens, UniProt Q9UNQ0); test: Inhibition of BCRP (unknown origin); assay type: ADME
[12] = target: Solute carrier organic anion transporter family member 1B3 (Homo sapiens, UniProt Q9NPD5); test: Inhibition of OATP1B3 (unknown origin); assay type: ADME
[13] = Intrinsic clearance in mouse hepatocytes; assay type: ADME, cell-based, Hepatocyte
[14] = target: T1, Amine oxidase [flavin-containing] B (Homo sapiens, UniProt P27338); test: Inhibition of monoamino oxidase B (unknown origin)
T1 sequence (P27338 whole entry): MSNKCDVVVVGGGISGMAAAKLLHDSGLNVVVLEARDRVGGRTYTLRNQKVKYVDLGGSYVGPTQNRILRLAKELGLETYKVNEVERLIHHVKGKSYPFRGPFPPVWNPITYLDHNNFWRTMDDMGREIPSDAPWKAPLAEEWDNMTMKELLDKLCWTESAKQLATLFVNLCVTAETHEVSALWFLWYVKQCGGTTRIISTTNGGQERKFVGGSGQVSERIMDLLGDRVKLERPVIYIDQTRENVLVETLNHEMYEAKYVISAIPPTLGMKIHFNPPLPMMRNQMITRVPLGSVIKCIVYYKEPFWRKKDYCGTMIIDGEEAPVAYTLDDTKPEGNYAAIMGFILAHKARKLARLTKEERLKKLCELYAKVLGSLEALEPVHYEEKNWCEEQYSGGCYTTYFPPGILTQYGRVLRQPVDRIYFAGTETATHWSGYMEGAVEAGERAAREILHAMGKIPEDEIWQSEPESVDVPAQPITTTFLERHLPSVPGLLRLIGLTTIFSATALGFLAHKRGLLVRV

[15] = test system: UDP-glucuronosyltransferases (UGTs); test: Drug metabolism assessed as human UGT-mediated metabolism by measuring intrinsic clearance; assay type: ADME, protein assay
[16] = Drug level in beta-naphthoflavone/phenobarbital-induced rat liver S9 fraction treated with 100 ug/ml Ezutromid-1 assessed as compound formation in presence of NADPH measured after 4 hrs by UV-Vis spectroscopy; assay type: ADME, subcellular; settings: s9, 4 h
[17] = Half life in human liver S9 fraction; assay type: ADME, subcellular; outline: as §2
[18] = Intrinsic clearance in human hepatocytes; assay type: ADME, cell-based, Hepatocyte
[19] = Protein binding in mouse plasma assessed as bound fraction; assay type: ADME, cell-free; outline: as §1
[20] = target: T1, Amine oxidase [flavin-containing] B; test: Inhibition of monoamino oxidase B (unknown origin) at 10 uM
[21] = Kinetic aqueous solubility of the compound; assay type: physicochemical; settings: buffer; read-out: Kinetic_solubility
[22] = Intrinsic clearance in human liver S9 fraction; assay type: ADME, subcellular; settings: read-out: CLH
[23] = Inhibition of adenosine transporter (unknown origin) at 10 uM; assay type: ADME; settings: human
[24] = target: Multidrug and toxin extrusion protein 1 (Homo sapiens, UniProt Q96FL8); test: Inhibition of MATE1 (unknown origin); assay type: ADME
[25] = Permeability at pH 7.4 by PAMPA; assay type: ADME; settings: read-out: permeability
[26] = target: UDP-glucuronosyltransferase 1A4 (Homo sapiens, UniProt P22310); test: Drug metabolism assessed as human UGT1A4-mediated metabolism by measuring intrinsic clearance; assay type: ADME; settings: recombinant enzyme
[27] = target: Solute carrier organic anion transporter family member 1B1 (Homo sapiens, UniProt Q9Y6L6); test: Inhibition of OATP1B1 (unknown origin); assay type: ADME
[28] = Half life in human hepatocytes; assay type: ADME, cell-based, Hepatocyte; outline: as §2
[29] = Retention time in human plasma by LC-MS/MS analysis; assay type: ADME, cell-free
[30] = target: UGT1A4 (Homo sapiens, UniProt P22310); test: Inhibition of human UGT1A4 assessed as residual enzyme activity at 10 uM relative to control; assay type: ADME; settings: read-out: Activity
UGT1A4, sequence (P22310 whole entry): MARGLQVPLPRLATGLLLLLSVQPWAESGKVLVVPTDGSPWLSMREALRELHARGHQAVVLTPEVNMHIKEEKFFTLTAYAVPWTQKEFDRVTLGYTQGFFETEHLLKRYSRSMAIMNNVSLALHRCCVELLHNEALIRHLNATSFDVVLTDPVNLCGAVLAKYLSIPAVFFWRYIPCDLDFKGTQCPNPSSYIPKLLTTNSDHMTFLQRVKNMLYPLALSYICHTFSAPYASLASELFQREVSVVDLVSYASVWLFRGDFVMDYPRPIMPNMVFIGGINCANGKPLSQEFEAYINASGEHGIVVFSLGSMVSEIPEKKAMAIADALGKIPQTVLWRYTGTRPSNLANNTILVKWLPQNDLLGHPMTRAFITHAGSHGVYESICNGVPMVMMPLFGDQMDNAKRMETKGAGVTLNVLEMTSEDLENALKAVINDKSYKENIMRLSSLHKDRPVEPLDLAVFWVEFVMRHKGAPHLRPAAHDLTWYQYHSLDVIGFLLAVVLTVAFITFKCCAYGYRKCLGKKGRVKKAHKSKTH

UDP-glucuronosyltransferase 1A4, sequence (P22310 whole entry): as above
Solute carrier organic anion transporter family member 1B3, sequence (Q9NPD5 whole entry): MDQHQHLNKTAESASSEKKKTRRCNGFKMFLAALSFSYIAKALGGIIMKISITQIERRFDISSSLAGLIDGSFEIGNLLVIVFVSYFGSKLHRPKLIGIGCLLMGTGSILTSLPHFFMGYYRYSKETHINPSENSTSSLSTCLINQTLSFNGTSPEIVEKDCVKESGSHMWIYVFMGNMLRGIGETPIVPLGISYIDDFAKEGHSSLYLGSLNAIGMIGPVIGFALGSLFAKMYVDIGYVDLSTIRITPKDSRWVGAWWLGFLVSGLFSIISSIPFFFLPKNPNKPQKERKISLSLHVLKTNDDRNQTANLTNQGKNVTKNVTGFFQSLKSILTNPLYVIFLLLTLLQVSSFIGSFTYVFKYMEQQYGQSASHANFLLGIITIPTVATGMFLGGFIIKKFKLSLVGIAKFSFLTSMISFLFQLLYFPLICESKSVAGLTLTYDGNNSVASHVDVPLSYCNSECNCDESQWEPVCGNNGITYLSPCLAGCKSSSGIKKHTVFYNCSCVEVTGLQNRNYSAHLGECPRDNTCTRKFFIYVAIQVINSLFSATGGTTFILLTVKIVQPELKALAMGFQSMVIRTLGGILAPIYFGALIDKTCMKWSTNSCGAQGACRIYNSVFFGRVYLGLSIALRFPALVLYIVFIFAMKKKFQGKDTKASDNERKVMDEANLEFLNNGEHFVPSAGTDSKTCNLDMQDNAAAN
UGT1A3, sequence (P35503 whole entry): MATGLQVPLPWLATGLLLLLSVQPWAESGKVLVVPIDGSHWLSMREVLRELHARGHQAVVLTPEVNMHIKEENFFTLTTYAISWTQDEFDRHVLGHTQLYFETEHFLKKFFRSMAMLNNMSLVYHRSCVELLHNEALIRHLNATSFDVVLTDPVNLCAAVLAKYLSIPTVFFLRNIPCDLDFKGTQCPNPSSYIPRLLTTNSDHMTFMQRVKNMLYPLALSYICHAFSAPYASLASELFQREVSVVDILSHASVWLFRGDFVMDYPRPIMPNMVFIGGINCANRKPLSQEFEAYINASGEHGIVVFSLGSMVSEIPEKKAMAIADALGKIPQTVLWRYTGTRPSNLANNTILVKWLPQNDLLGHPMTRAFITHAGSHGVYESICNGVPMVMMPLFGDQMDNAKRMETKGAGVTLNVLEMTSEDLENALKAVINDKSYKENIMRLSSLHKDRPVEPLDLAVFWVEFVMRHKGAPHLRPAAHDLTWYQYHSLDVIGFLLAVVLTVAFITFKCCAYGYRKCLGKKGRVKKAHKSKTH
Broad substrate specificity ATP-binding cassette transporter ABCG2, sequence (Q9UNQ0 whole entry): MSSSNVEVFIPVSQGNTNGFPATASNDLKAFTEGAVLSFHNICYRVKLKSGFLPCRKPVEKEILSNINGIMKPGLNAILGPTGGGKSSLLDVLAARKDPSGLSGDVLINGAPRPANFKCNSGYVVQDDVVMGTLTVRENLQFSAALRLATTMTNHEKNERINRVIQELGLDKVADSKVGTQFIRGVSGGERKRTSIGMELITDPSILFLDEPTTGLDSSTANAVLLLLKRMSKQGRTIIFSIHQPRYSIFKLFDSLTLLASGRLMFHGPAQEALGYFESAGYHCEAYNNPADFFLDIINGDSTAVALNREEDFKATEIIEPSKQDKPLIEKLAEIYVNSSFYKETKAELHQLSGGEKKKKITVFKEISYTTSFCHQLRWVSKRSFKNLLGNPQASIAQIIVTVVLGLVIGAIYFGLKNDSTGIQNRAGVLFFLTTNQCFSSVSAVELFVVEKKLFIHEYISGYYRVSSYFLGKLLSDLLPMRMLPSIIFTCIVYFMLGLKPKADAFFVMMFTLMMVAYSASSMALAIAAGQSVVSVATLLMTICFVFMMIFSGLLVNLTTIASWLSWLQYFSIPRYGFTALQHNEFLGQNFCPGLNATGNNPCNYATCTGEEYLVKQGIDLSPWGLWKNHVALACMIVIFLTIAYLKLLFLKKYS
UGT1A9, sequence (O60656 whole entry): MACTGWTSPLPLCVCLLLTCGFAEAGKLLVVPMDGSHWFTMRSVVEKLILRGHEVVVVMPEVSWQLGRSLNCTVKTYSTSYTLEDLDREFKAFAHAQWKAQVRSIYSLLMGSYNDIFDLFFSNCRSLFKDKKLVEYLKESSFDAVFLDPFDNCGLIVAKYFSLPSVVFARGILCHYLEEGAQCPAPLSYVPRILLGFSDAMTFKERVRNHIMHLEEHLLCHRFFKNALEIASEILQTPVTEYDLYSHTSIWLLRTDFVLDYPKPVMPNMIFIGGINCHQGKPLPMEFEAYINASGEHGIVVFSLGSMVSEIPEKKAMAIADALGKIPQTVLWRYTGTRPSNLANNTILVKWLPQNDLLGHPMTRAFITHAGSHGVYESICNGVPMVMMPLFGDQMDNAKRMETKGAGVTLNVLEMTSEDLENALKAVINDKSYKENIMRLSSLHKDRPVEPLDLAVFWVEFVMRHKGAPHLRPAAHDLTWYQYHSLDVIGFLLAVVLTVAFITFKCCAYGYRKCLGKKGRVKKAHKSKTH
Solute carrier organic anion transporter family member 1B1, sequence (Q9Y6L6 whole entry): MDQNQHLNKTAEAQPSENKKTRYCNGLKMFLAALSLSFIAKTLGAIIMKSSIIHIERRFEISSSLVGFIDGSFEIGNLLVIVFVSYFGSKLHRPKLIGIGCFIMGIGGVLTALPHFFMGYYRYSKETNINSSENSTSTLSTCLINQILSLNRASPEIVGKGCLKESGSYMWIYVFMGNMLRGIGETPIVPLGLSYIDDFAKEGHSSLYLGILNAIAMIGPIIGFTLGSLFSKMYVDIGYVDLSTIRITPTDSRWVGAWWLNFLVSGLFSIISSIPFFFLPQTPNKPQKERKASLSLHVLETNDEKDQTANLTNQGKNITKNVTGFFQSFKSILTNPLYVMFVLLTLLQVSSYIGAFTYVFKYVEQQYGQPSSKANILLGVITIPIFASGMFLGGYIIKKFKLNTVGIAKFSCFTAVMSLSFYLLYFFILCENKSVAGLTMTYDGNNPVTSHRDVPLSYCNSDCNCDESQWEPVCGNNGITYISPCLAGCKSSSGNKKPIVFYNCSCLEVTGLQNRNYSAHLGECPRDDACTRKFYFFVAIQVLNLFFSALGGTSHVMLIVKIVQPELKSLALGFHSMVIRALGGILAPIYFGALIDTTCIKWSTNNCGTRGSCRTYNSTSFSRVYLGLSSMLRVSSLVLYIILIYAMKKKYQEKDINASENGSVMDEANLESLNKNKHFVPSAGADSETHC
Multidrug and toxin extrusion protein 1, sequence (Q96FL8 whole entry): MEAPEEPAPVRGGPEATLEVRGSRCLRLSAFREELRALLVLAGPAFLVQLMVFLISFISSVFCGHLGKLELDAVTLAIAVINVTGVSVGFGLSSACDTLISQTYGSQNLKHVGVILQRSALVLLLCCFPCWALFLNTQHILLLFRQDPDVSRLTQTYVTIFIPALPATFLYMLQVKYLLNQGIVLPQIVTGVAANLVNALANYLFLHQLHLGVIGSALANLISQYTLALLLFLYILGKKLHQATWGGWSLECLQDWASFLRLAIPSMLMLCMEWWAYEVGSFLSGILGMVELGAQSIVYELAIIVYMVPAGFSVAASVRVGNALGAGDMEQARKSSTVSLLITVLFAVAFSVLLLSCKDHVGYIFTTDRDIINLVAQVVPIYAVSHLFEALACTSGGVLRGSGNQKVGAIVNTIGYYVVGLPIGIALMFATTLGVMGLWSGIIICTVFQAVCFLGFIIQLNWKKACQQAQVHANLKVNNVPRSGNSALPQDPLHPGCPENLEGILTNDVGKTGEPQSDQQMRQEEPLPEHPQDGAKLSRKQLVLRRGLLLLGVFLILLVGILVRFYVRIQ

| Compound | fraction unbound [1] | half-life [2] | Retention_time [4] | activity at 10 µM [6] | logD [7] | half-life [8] | activity at 10 µM [9] | microsomal CLint [10] | inhibition (INH) [11] | inhibition (INH) [12] | CLH [13] | CL [15] | Drug uptake [16] | half-life [17] | CLH [18] | inhibition (INH) [20] | solubility kinetic [21] | microsomal CLint [22] | inhibition (INH) [23] | Papp [25] | other results |
| --- | --- | --- | --- | --- | --- | --- | --- | --- | --- | --- | --- | --- | --- | --- | --- | --- | --- | --- | --- | --- | --- |
| CCS(=O)(=O)c1ccc2oc(-c3ccc4c(c3)C=C[C@H](O)[C@H]4O)nc2c1 | 0.363 | 0.117 h | 8.2 min | 62% | 2.04 | 0.65 h | 12% | 35 µL/min/mg | Active | Active | 98 µL/min/mg | < 5.8 µL/min/pmol | Metabolite_Detected | > 2.3 h | 8 µL/min/mg | Active | 96 µM (≈ 35.7 µg/mL) | < 10 µL/min/mg | Active | 33.3 ×10⁻⁶ cm/s | IC50 [3]: 3.9 µM; Retention time [5]: 26.7 min; IC50 [14]: 4 µM; PPB [19]: Not Active; IC50 [24]: 10 µM; CL [26]: < 2.9 µL/min/pmol; inhibition (INH) [27]: Active; half-life [28]: 1.42 h; Retention_time [29]: 8.1 min |
| CCS(=O)(=O)c1ccc2oc(-c3ccc4c(c3)[C@@H](O)[C@H](O)C=C4)nc2c1 | 0.128 | 2.38 h | 9 min | 79% | 1.95 | 1.87 h | 45% | 13 µL/min/mg | Active | Active | 5 µL/min/mg | < 5.8 µL/min/pmol | Metabolite_Detected | > 2.3 h | 5 µL/min/mg | Not Active | 210 µM (≈ 78 µg/mL) | < 10 µL/min/mg | Not Active | 34.4 ×10⁻⁶ cm/s | activity at 10 µM [30]: 84%; fraction unbound ([19]; read-out: PPB (converted)): 0.077; CL [26]: < 2.9 µL/min/pmol; inhibition (INH) [27]: Active; half-life [28]: 2.37 h; Retention_time [29]: 8.9 min |
